From PMC2646813 (Journal of biomolecular screening, 2008)
Where a name gives a salt, the structure may show the parent alone. Read-outs that look alike come from different tables or passages of the source.

Experiments:
PPARαΔAB [1] = molecular target: T1, PPARαΔAB (Mus musculus, UniProt P23204); test: Primary drug-screening assay: restoration of BODIPY-C16-CoA; assay type: binding, murine; details: 20 mM glucose; for Recovery (ability to restore acyl-CoA binding): compound 1.25 μM, 10 nM BODIPY-C16-CoA, 200 nM PPARαΔAB
T1 sequence (P23204 101-468 limits assumed): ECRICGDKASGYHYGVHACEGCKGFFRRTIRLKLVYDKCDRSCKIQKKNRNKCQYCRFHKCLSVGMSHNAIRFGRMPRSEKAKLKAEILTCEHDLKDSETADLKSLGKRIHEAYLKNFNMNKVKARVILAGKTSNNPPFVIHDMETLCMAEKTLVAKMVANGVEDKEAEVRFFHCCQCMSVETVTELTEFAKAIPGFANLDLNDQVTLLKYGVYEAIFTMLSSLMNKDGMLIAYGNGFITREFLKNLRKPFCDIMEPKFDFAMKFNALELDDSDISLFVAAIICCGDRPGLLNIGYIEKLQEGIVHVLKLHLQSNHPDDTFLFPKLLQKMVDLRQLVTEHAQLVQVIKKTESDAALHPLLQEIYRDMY

PPARαΔAB [2] = molecular target: T1, PPARαΔAB; assay type: binding, murine
Outline: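 Intrinsic aromatic fluorescence quenching. 0.1 μM murine PPARαΔAB in 20 mM glucose in PBS titrated with test compound. Excitation 280 nm, emission 300–380 nm. Corrected for buffer, compound fluorescence and solvent. Kd calculated from maximal intensities, with double-reciprocal plots. Mean ± SEM, n = 3–4.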

PPARα = molecular target: T2, PPARα (Mus musculus, UniProt P23204); test: Transactivation assay, acyl-CoA oxidase reporter; assay type: cell-based; details: for Increase of PPARα transactivation (percentage change from no-compound control): basal, absence of glucose (Fig. 2C open bars); for Effect on clofibrate-induced PPARα transactivation: absence of glucose (Fig. 2D open bars)
T2 sequence (P23204 1-468): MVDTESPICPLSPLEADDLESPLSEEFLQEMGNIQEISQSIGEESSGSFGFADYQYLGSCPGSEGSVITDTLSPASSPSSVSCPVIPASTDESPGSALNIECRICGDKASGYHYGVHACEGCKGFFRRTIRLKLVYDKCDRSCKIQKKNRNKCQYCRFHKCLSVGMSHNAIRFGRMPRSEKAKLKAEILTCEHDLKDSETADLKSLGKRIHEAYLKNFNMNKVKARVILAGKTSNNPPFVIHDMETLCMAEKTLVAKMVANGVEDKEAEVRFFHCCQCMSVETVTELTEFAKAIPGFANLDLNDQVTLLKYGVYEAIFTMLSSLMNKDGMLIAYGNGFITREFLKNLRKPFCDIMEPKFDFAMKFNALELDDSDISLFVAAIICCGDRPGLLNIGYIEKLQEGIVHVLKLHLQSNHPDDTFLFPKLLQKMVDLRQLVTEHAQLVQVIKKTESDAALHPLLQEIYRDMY
Outline: (§1)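 COS-7 cells in 24-well plates transfected with 0.4 μg full-length pSG5-PPARα, alone or with pSG5-mRXRα; 0.4 μg PPRE3-TK-LUC reporter; 0.04 μg pRL-CMV. Then serum-free, glucose-free DMEM for 2 h. Compound (10 μM) added at 0 or 20 mM glucose, ±10 μM clofibrate, for 24 h. Firefly luciferase normalized to Renilla. Results given as percentage of clofibrate-induced PPARα activity, or percentage change from no-compound control; mean ± SEM, n = 3.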

PPARα-RXRα heterodimers = molecular target: T3, PPARα-RXRα heterodimers (Mus musculus, UniProt P23204); test: Transactivation assay, acyl-CoA oxidase reporter; assay type: cell-based
T3 sequence (P23204 1-468): T2 sequence (P23204 1-468)
T3 sequence (P28700 1-467 partner): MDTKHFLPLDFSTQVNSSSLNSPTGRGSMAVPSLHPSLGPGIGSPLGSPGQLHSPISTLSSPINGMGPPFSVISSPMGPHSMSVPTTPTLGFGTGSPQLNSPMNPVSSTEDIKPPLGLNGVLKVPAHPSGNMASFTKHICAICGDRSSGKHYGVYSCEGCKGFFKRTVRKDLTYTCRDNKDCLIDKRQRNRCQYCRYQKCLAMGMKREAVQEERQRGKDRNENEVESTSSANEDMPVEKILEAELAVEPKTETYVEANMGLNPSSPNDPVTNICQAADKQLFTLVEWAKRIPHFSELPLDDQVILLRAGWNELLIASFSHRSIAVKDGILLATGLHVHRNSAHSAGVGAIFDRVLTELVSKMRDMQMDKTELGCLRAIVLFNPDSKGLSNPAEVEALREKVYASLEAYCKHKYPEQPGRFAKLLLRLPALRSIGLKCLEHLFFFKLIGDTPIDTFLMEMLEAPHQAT
Outline: as §1

PPARαΔAB [3] = molecular target: T1, PPARαΔAB; test: PPARα binding assays to BODIPY-C16 fatty acid or fatty acyl-CoA; parameters: species or system murine; details: high glucose (20 mM)
Outline: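 50 nM BODIPY-C16 or BODIPY-C16-CoA prebound to 100 nM murine PPARαΔAB, then titrated with glucose. Excitation 460 nm, emission 490–540 nm. Background-corrected maximal intensities expressed as percentage change in binding versus the no-glucose control.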

PPARαΔAB [4] = molecular target: T1, PPARαΔAB; test: Circular dichroism, PPARα secondary structure; parameters: species or system murine; details: 20 mM glucose, 0.8 μM PPARαΔAB; mean ± SEM (n = 4)
Outline: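 Murine PPARαΔAB (N-terminal truncation), expressed in E. coli BL21(DE3)pLysS and purified, at 0.8 μM with 0 or 20 mM glucose. Ten CD scans averaged per spectrum. Secondary structure fractions estimated by SELCON3, CDSSTR and CONTIN/LL. Mean ± SEM, n = 4; Student's t-test.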

[5] = read-out: Kd (binding affinity of PPARα for each compound), 0.1 μM PPARαΔAB in 20 mM glucose in PBS, mean ± SEM (n = 3–4)
[6] = compound 10 μM, 10 μM clofibrate, 20 mM glucose (Fig. 2F)
[7] = compound 10 μM, 10 μM clofibrate

Row | SMILES | Recovery (ability to restore acyl-CoA binding) (PPARαΔAB [1]) [%] | Kd (PPARαΔAB [2]) [nM] | Effect on clofibrate-induced PPARα-RXRα activity (PPARα-RXRα heterodimers; [6]) | other results
1 | CC(=O)N[C@@H]1[C@@H](O)[C@H](O)[C@@H](CO)O[C@@H]1O [Acetylglucosamine] | 63.8 |  |  | Kd (PPARαΔAB [2]; [5]): 33.3 ± 3 nM; Increase of PPARα transactivation (percentage change from no-compound control) (PPARα; compound 10 μM): ≥ 50%
2 | CCCC1O[C@@H]2C[C@H]3[C@@H]4CCC5=CC(=O)C=C[C@]5(C)[C@H]4[C@@H](O)C[C@]3(C)[C@]2(C(=O)CO)O1 (stereo partly drawn) [Budesonide] | 82.0 | 26.3 ± 3.2 | significantly decreased | 
3 | CCOC(=O)[C@H](CCc1ccccc1)N[C@@H](C)C(=O)N1CCC[C@H]1C(=O)O [Enalapril maleate] | 64.7 | 26.3 ± 2.8 |  | 
4 | CC(=O)O[C@@H]1C[C@H]2C(C)(C)C(=O)C=C[C@]2(C)[C@H]2CC[C@@]3(C)[C@H](c4ccoc4)OC(=O)[C@H]4O[C@]43[C@@]21C [Gedunin] | 62.3 | 21.9 ± 1.8 | significantly decreased | Effect on clofibrate-induced PPARα transactivation (PPARα; [7]): decreases; Effect on basal PPARα activity (PPARα; compound 10 μM, with or without glucose (Fig. 2C)): significantly reduced; Effect on clofibrate-induced PPARα-RXRα activity (PPARα-RXRα heterodimers; compound 10 μM, 10 μM clofibrate, absence of glucose (Fig. 2F)): significantly affected activity; Effect on basal PPARα-RXRα heterodimer activity (PPARα-RXRα heterodimers; compound 10 μM, with or without glucose (Fig. 2E)): decreased activity
5 | CN1[C@@H]2CC[C@H]1C[C@@H](OC(=O)[C@H](CO)c1ccccc1)C2 [Hyoscyamine] | 86.4 | 14.8 ± 2.8 |  | 
6 | NC(=O)c1cnccn1 [Pyrazinamide] | 68.6 | 28.4 ± 2.3 | significantly decreased | 
7 | O=C1NS(=O)(=O)c2ccccc21 [Saccharin] | 81.3 | 22.5 ± 2 |  | Effect on clofibrate-induced PPARα transactivation (PPARα; [7]): significant increases
8 | NC(=O)c1ccccc1O [Salicylamide] | 83.1 | 25.8 ± 6 |  | 
9 | CN=C(N)NCCC[C@H](N)C(=O)O.Cl [Targinine hydrochloride, reference compound] | 67.5 |  | significantly decreased | Kd (PPARαΔAB [2]; [5]): 33.5 ± 3.5 nM; Increase of PPARα transactivation (percentage change from no-compound control) (PPARα; compound 10 μM): ≥ 50%
10 | c1ccc(CC2=NCCN2)cc1 [Tolazoline hydrochloride] | 73.9 | 31.4 ± 3.6 |  | 
11 | Cc1ccc(C(=O)c2ccc(CC(=O)O)n2C)cc1 [Tolmetin sodium, reference compound] | 97.1 | 35.1 ± 3.7 | significantly decreased | Increase of PPARα transactivation (percentage change from no-compound control) (PPARα; compound 10 μM): ≥ 50%
12 | NCCCC(=O)O [g-aminobutyric acid] | 85.5 |  |  | Kd (PPARαΔAB [2]; [5]): 29.5 ± 4.1 nM
13 | OC[C@H]1OC(O)[C@H](O)[C@@H](O)[C@@H]1O (stereo partly drawn) [glucose] |  |  |  | Decrease in BODIPY-C16-CoA fluorescence intensity (PPARαΔAB [1]; plate assay controls): ~ 30%; Effect of glucose on BODIPY-C16 (fatty acid) binding to PPARα (PPARαΔAB [3]; 50 nM BODIPY-C16, 100 nM PPARαΔAB (Fig. 1D)): not affected; Effect of glucose on BODIPY-C16-CoA binding to PPARα (PPARαΔAB [3]; 50 nM BODIPY-C16-CoA, 100 nM PPARαΔAB (Fig. 1C, 1D)): significantly decreased; Increase of transactivation by glucose over clofibrate alone (PPARα; 10 μM clofibrate, 20 mM glucose, PPARα alone (Fig. 2B)): 3- to 4 fold; Effect of glucose on basal transactivation (PPARα; 20 mM glucose, no other ligand, PPARα alone (Fig. 2A)): no significant effect; Increase of transactivation by glucose over clofibrate alone (PPARα-RXRα heterodimers; 10 μM clofibrate, 20 mM glucose, PPARα-RXRα heterodimers (Fig. 2B)): 3- to 4 fold; Effect of glucose on basal transactivation (PPARα-RXRα heterodimers; 20 mM glucose, no other ligand (Fig. 2A)): increased activity; Turns (PPARαΔAB [4]): 20.2 ± 0.7%; Unordered (PPARαΔAB [4]): 30.7 ± 0.8 %; α-Helices Distorted, Hd (PPARαΔAB [4]): 10.8 ± 0.3 %; α-Helices Regular, Hr (PPARαΔAB [4]): 14.3 ± 0.3 %; β-Sheets Distorted, Sd (PPARαΔAB [4]): 8.8 ± 0.5 %; β-Sheets Regular, Sr (PPARαΔAB [4]): 14.4 ± 1.2 %
14 | COc1cccc(OC)c1C(=O)N[C@@H]1C(=O)N2[C@@H]1SC(C)(C)[C@@H]2C(=O)O [methicillin sodium] |  |  |  | Direct binding to PPARα (change of intrinsic fluorescence) (PPARαΔAB [2]; 20 mM glucose): no binding
